Measurements taken from ChEMBL document CHEMBL1921780, “Novel 3-nitro-1H-1,2,4-triazole-based aliphatic and aromatic amines as anti-chagasic agents” (J Med Chem, 2011).

What was measured:
Trypanosoma cruzi [1] = assay: Antitrypanosomal activity against amastigotes of Trypanosoma cruzi Tulahuen C4 infected in rat L6 cells after 72 hrs by alamar blue assay; conditions: Tulahuen C4, L6, 72 h
[2] = Selectivity index, ratio of IC50 for rat L6 cells to IC50 for Trypanosoma brucei rhodesiense STIB 900; type: toxicity, cell-based; conditions: L6 cells versus Trypanosoma brucei rhodesiense STIB 900, read-out: Ratio IC50
Summary of the method: (§1)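 Selectivity index is the L6 myoblast IC50 divided by the IC50 for each parasite. L. donovani was tested as axenic amastigotes. Both IC50s came from 96-well dose-response screens fitted by linear regression of sigmoidal curves.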

[3] = test system: Trypanosoma brucei brucei; assay: Antitrypanosomal activity against tetracycline-induced blood-stream Trypanosoma brucei brucei overexpressing type 1 nitroreductase after 3 days by alamar blue assay; type: functional, organism-based; conditions: 72 h
Summary of the method: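 Bloodstream-form parasites carrying inducible TbNTR, with expression induced by tetracycline (1 μg/mL). Seeded at 1 × 10^3 per ml with a range of nitrotriazole or nifurtimox concentrations. Incubated 3 days at 37 °C, then Alamar blue added for 16 h. IC50 taken from cell density.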

L6 = assay: Cytotoxicity against rat L6 cells after 72 hrs by alamar blue assay; type: cell-based; conditions: L6, 72 h
Summary of the method: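 Run in 96-well plates with a compound dose series. T. cruzi was tested as amastigotes inside infected L6 rat skeletal myoblasts. Uninfected L6 cells were used for cytotoxicity. IC50 was obtained by linear regression from sigmoidal dose–inhibition curves.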

[4] = Selectivity index, ratio of IC50 for rat L6 cells to IC50 for Trypanosoma cruzi Tulahuen C4; type: toxicity, cell-based; conditions: L6 cells versus Trypanosoma cruzi Tulahuen C4, read-out: Ratio IC50
Summary of the method: as §1

[5] = Dissociation constant, pKa of the compound; type: physicochemical
Trypanosoma cruzi [6] = assay: Ratio of benznidazole IC50 to compound IC50 for Trypanosoma cruzi Tulahuen C4 infected in rat L6 cells after 72 hrs by alamar blue assay; type: functional
[7] = test system: Trypanosoma brucei rhodesiense; assay: Antitrypanosomal activity against blood stream form of Trypanosoma brucei rhodesiense STIB 900 […] after 72 hrs by alamar blue assay; type: functional, organism-based; conditions: STIB 900, 72 h
[8] = test system: Trypanosoma brucei brucei; assay: Antitrypanosomal activity against blood-stream Trypanosoma brucei brucei expressing type 1 nitroreductase after 3 days by alamar blue assay in absence of tetracycline; type: functional, organism-based; conditions: 72 h
Summary of the method: (§2)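 Bloodstream-form parasites seeded at 1 × 10^3 per ml in growth medium with a range of nitrotriazole or nifurtimox concentrations, no tetracycline. Incubated 3 days at 37 °C, then Alamar blue added for a further 16 h. IC50 taken from culture cell density.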

[9] = Selectivity index, ratio of IC50 for rat L6 cells to IC50 for Leishmania donovani MHOM-ET-67/L82; type: toxicity, cell-based; conditions: L6 cells versus Leishmania donovani MHOM-ET-67/L82, read-out: Ratio IC50
Summary of the method: as §1

Leishmania donovani = assay: Antileishmanial activity against Leishmania donovani MHOM-ET-67/L82 axenic amastigotes after 72 hrs by alamar blue assay; conditions: MHOM-ET-67/L82, 72 h
[10] = test system: Trypanosoma brucei brucei; assay: Antitrypanosomal activity against blood-stream Trypanosoma brucei brucei after 3 days by alamar blue assay; type: functional, organism-based; conditions: 72 h
Summary of the method: as §2

[11] = test system: Trypanosoma brucei brucei; assay: Ratio of IC50 for blood-stream Trypanosoma brucei brucei expressing type 1 nitroreductase in the absence of tetracycline to IC50 for tetracycline-induced blood-stream Trypanosoma brucei brucei overexpressing type 1 nitroreductase; type: functional
Summary of the method: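 Each culture seeded at 1 × 10^3 per ml, given compound for 3 days at 37 °C, then Alamar blue added for 16 h. IC50 taken from cell density, and the ratio is uninduced over induced.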

Salmonella typhimurium = assay: Induction of mutagenesis in Salmonella Typhimurium by Ames test; type: toxicity, organism-based; conditions: salmonella enterica subsp. enterica serovar typhimurium
Trypanosoma cruzi [12] = assay: Antitrypanosomal activity against amastigote form of Trypanosoma cruzi Tulahuen C4 infected in rat L6 cells after 72 hrs by alamar blue assay; conditions: Tulahuen C4, L6, 72 h

For `Cl.O=[N+]([O-])c1nccn1CCCNc1nc(-c2ccccc2)nc2ccccc12`, which IC50 (Trypanosoma cruzi [1]) is on record?
The IC50 was 1970 nM.

What about the selectivity ratio [2] of the same compound?
Its selectivity ratio is 22.

What about the IC50 [3] of the same compound?
Its IC50 is 950 nM.

And the IC50 (L6)?
Its IC50 is 87.8 µM.

What about the selectivity ratio [4] of the same compound?
The selectivity ratio was 45.

What about the pKa [5] of the same compound?
The pKa was 5.06.

What about the “Ratio IC50” value (Trypanosoma cruzi [6]) of the same compound?
The value was 0.7.

And the IC50 [7]?
The IC50 was 3920 nM.

And the IC50 [8]?
Its IC50 is 7580 nM.

What about the selectivity ratio [9] of the same compound?
The selectivity ratio was 9.

What about the IC50 (Leishmania donovani) of the same compound?
Its IC50 is 10.1 µM.

And the IC50 [10]?
Its IC50 is 7470 nM.

What about the “Ratio IC50” value [11] of the same compound?
The value was 8.

With `Cl.O=[N+]([O-])c1ncn(CCCNc2ccnc3cc(Cl)ccc23)n1` as the compound, how does the IC50 (Trypanosoma cruzi [1]) read?
Its IC50 is 607 nM.

What about the selectivity ratio [2] of the same compound?
Its selectivity ratio is 463.

And the IC50 (L6)?
Its IC50 is 143 µM.

And the selectivity ratio [4]?
Its selectivity ratio is 236.

And the Activity (Salmonella typhimurium)?
Its Activity is “Non-toxic”.

And the pKa [5]?
The pKa was 7.31.

What about the “Ratio IC50” value (Trypanosoma cruzi [6]) of the same compound?
The value was 2.2.

What about the IC50 [7] of the same compound?
Its IC50 is 309 nM.

And the selectivity ratio [9]?
The selectivity ratio was 3.

And the IC50 (Leishmania donovani)?
The IC50 was 45.8 µM.

For `Cl.O=[N+]([O-])c1ncn(CCCCNc2ccnc3cc(Cl)ccc23)n1`, which IC50 (Trypanosoma cruzi [1]) is on record?
The IC50 was 140 nM.

And the selectivity ratio [2]?
The selectivity ratio was 708.

What about the IC50 [3] of the same compound?
Its IC50 is 100 nM.

What about the IC50 (L6) of the same compound?
Its IC50 is 137 µM.

What about the selectivity ratio [4] of the same compound?
The selectivity ratio was 976.

What about the pKa [5] of the same compound?
Its pKa is 7.31.

What about the “Ratio IC50” value (Trypanosoma cruzi [6]) of the same compound?
Its value is 9.6.

What about the IC50 [7] of the same compound?
Its IC50 is 193 nM.

What about the IC50 [8] of the same compound?
The IC50 was 440 nM.

And the selectivity ratio [9]?
Its selectivity ratio is 2.

What about the IC50 (Leishmania donovani) of the same compound?
The IC50 was 64.5 µM.

And the IC50 [10]?
The IC50 was 170 nM.

And the “Ratio IC50” value [11]?
The value was 4.

Which IC50 (Trypanosoma cruzi [1]) does the source give for `Cl.O=[N+]([O-])c1ncn(CCCNc2nc(-c3ccccc3)nc3ccccc23)n1` here?
Its IC50 is 1480 nM.

And the selectivity ratio [2]?
Its selectivity ratio is 68.

And the IC50 [3]?
Its IC50 is 70 nM.

And the IC50 (L6)?
Its IC50 is 97 µM.

And the selectivity ratio [4]?
Its selectivity ratio is 66.

What about the Activity (Salmonella typhimurium) of the same compound?
The Activity was “Non-toxic”.

And the pKa [5]?
Its pKa is 5.06.

And the “Ratio IC50” value (Trypanosoma cruzi [6])?
Its value is 0.9.

And the IC50 [7]?
Its IC50 is 1420 nM.

What about the IC50 [8] of the same compound?
The IC50 was 4480 nM.

What about the selectivity ratio [9] of the same compound?
Its selectivity ratio is 10.

And the IC50 (Leishmania donovani)?
Its IC50 is 9.48 µM.

What about the IC50 [10] of the same compound?
The IC50 was 2630 nM.

What about the “Ratio IC50” value [11] of the same compound?
The value was 64.

With `Cl.O=[N+]([O-])c1ncn(CCCNCc2cc(C(F)(F)F)cc(C(F)(F)F)c2)n1` as the compound, how does the IC50 (Trypanosoma cruzi [1]) read?
Its IC50 is 169 nM.

What about the selectivity ratio [2] of the same compound?
Its selectivity ratio is 18.

What about the IC50 [3] of the same compound?
Its IC50 is 760 nM.

And the IC50 (L6)?
The IC50 was 138 µM.

And the selectivity ratio [4]?
The selectivity ratio was 816.

What about the Activity (Salmonella typhimurium) of the same compound?
The Activity was “Non-toxic”.

What about the pKa [5] of the same compound?
Its pKa is 9.44.

What about the “Ratio IC50” value (Trypanosoma cruzi [6]) of the same compound?
Its value is 8.

And the IC50 [7]?
Its IC50 is 7840 nM.

What about the IC50 [8] of the same compound?
The IC50 was 11100 nM.

And the selectivity ratio [9]?
The selectivity ratio was 12.

And the IC50 (Leishmania donovani)?
The IC50 was 11.1 µM.

What about the IC50 [10] of the same compound?
Its IC50 is 7830 nM.

And the “Ratio IC50” value [11]?
Its value is 14.

What does the source list for `Cl.O=[N+]([O-])c1ncn(CCCN(Cc2ccc(C(F)(F)F)cc2)Cc2ccc(C(F)(F)F)cc2)n1`?
IC50 (Trypanosoma cruzi [1]): 145 nM; selectivity ratio [2]: 339; IC50 [3]: 100 nM; IC50 (L6): 91.9 µM; selectivity ratio [4]: 634; pKa [5]: 8.79; Ratio IC50 (Trypanosoma cruzi [6]): 9.3; IC50 [7]: 271 nM; IC50 [8]: 200 nM; selectivity ratio [9]: 264; IC50 (Leishmania donovani): 0.348 µM; IC50 [10]: 210 nM; Ratio IC50 [11]: 2

For `Cl.Cl.O=[N+]([O-])c1ncn(CCCN2CCN(Cc3ccc(C(F)(F)F)cc3)CC2)n1`, which IC50 (Trypanosoma cruzi [1]) is on record?
The IC50 was 340 nM.

And the selectivity ratio [2]?
The selectivity ratio was > 140.

And the IC50 (L6)?
Its IC50 is > 191 µM.

What about the selectivity ratio [4] of the same compound?
The selectivity ratio was > 562.

And the pKa [5]?
The pKa was 8.33.

And the “Ratio IC50” value (Trypanosoma cruzi [6])?
Its value is 4.

What about the IC50 [7] of the same compound?
Its IC50 is 1380 nM.

What about the selectivity ratio [9] of the same compound?
The selectivity ratio was > 3.

What about the IC50 (Leishmania donovani) of the same compound?
The IC50 was 58.1 µM.

And the IC50 [10]?
Its IC50 is > 10000 nM.

With `Cl.Cl.O=[N+]([O-])c1ncn(CCCCN2CCN(Cc3ccc(C(F)(F)F)cc3)CC2)n1` as the compound, how does the IC50 (Trypanosoma cruzi [1]) read?
The IC50 was 412 nM.

And the selectivity ratio [2]?
The selectivity ratio was 99.

What about the IC50 (L6) of the same compound?
The IC50 was 118 µM.

What about the selectivity ratio [4] of the same compound?
Its selectivity ratio is 287.

And the pKa [5]?
Its pKa is 8.52.

What about the “Ratio IC50” value (Trypanosoma cruzi [6]) of the same compound?
Its value is 3.3.

What about the IC50 [7] of the same compound?
Its IC50 is 1200 nM.

And the selectivity ratio [9]?
The selectivity ratio was 3.

What about the IC50 (Leishmania donovani) of the same compound?
The IC50 was 44.5 µM.

And the IC50 [10]?
Its IC50 is > 10000 nM.

What does the source list for `Cl.Cl.O=[N+]([O-])c1ncn(CCCN2CCN(c3ccc(C(F)(F)F)cc3)CC2)n1`?
IC50 (Trypanosoma cruzi [1]): 40 nM; selectivity ratio [2]: 10; IC50 [3]: 210 nM; IC50 (L6): 52.8 µM; selectivity ratio [4]: 1320; pKa [5]: 7.85; Ratio IC50 (Trypanosoma cruzi [6]): 33.8; IC50 [7]: 5330 nM; IC50 [8]: 2630 nM; selectivity ratio [9]: 2; IC50 (Leishmania donovani): 25.9 µM; IC50 [10]: 2300 nM; Ratio IC50 [11]: 13

What does the source list for `O=C(Cn1ccnc1[N+](=O)[O-])NCc1ccccc1` [BENZNIDAZOLE]?
Ratio IC50 (Trypanosoma cruzi [6]): 1; IC50 (Trypanosoma cruzi [12]): 1350 nM

Which IC50 [3] does the source give for `CC1CS(=O)(=O)CCN1/N=C/c1ccc([N+](=O)[O-])o1` (stereo not given) [NIFURTIMOX] here?
The IC50 was 130 nM.

And the IC50 [8]?
Its IC50 is 1710 nM.

What about the “Ratio IC50” value [11] of the same compound?
Its value is 13.
